Screening data deposited in PubChem by several laboratories.
Rows were chosen to be rich in hits. Some 0.86% of all compounds tested hit in one or more screens of this group.
DAGLB inhibitor: DAGLB lipase inhibitors, primary screen, biochemical, fluorescence, HTS. inhibition, % at 5.17 µM. actives 0.059% (n = 340,000). Diacylglycerol lipase-beta (Homo sapiens), Q8NCG7. HEK293T DAGLB membrane lysate, EnzChek fluorogenic substrate; in the data active = inhibition above about 34%;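 also: 0% = enzyme with vehicle and 100% = wells lacking enzyme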
iPSC survival up: enhancers of single-cell hiPSC survival, primary screen, ATPlite luminescence; 100% = ROCK inhibitor wells, 0% = DMSO; survival enhancement, % at 20 µM; actives 0.044% (n = 360,000); in the data active = survival enhancement above about 18%;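 also: cells exposed to compounds for 16 hours before the ATP read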
CXCR6 inh: CXCR6 receptor inhibitors, primary screen, cell-based, beta-arrestin, luminescence, CHO-K1 PathHunter, 1536-well. C-X-C chemokine receptor type 6 (Homo sapiens), O00574. inhibition, % at 20 µM. actives 0.36% (n = 360,000). AID 602244, 2012; in the data active = inhibition above about 34%, passing the limit was not always enough;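 also: antagonist mode with CXCL16 agonist at 10 nM final; 0% = 10 nM CXCL16 with DMSO and 100% = unstimulated wells without agonist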
Target sequence (O00574 whole entry, looked up): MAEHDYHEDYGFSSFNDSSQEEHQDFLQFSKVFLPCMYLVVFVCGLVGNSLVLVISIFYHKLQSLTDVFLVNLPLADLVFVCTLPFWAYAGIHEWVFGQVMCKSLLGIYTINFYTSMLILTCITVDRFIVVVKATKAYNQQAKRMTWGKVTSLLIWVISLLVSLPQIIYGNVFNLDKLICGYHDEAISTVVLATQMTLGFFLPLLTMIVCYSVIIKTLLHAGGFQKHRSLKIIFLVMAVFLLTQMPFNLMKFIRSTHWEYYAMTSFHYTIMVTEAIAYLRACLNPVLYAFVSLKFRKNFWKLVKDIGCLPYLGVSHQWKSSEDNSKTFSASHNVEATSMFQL
APJ antag: antagonists of human apelin receptor APJ, primary screen, CHO-K1 cells, beta-arrestin complementation, luminescence; inhibition, % at 20 µM; AID 2521, 2010; actives 0.32% (n = 330,000); P35414;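 active = inhibition above about 40% at 20 µM, limit read from the data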;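 also: cells challenged with 10 nM apelin-13 agonist together with compound; plate controls were apelin-13 plus DMSO wells for no effect and DMSO wells lacking apelin-13 for full effect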
APJ agonist: agonists of human apelin receptor APJ, primary screen, CHO-K1 cells, PathHunter beta-arrestin, luminescence; P35414; 0% DMSO wells, 100% apelin; activation, % at 20 µM; actives 0.11% (n = 330,000);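 active = activation more than six SD over the plate average, tested at 20 µM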;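 also: 0% = DMSO alone and 100% = apelin-13 at 10 nM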
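assay system = CHO-K1 APJ beta-arrestin complementation cell line | input = cell density 1000 per well | dosing = compound 20 µM once, DMSO 1% | timing = compound 90 min 25 °C, reagent 1 h | measured by = luminescence from split beta-galactosidase complementation, Galacton Star/Emerald II substrate | read-out basis = APJ agonist activity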
CCR6 antag: CCR6 receptor antagonists, primary screen, cell-based, CHO-K1, luminescence, beta-arrestin, uHTS; actives 0.49% (n = 340,000); inhibition, % at 20 µM; C-C chemokine receptor type 6 (Homo sapiens), P51684; CHO-K1 CCR6 PathHunter beta-arrestin, CCL20-stimulated; AID 493098, 2011;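 active = compounds whose inhibition of the agonist-driven luminescence signal at 20 µM reaches about 50%, limit read from the data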;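 also: cells stimulated with CCL20 at 14 nM final; plate controls were DMSO with CCL20 for no effect and DMSO without agonist for full effect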
Active calls of the source: *; x = no result shown.

SMILES	DAGLB inhibitor	iPSC survival up	CXCR6 inh	APJ antag	APJ agonist	CCR6 antag
O=C(Nc1nnc(C2CC2)s1)c1cc([N+](=O)[O-])ccc1N1CCCCC1	0	3	20	16	-3	72*
O=C1C(Br)=C(c2ccccc2)C(c2ccccc2)=C1c1ccccc1	0	-3	21	x	x	68*
O=C(Cc1ccc(Br)cc1)Nc1ccc2[nH]ncc2c1	0	25*	1	-14	-2	8
O=[N+]([O-])c1ccc(C=NNc2ccccc2)cc1	20	2	18	x	x	50*
Cc1ccc(S(=O)(=O)NC(=O)Cn2nnc(-c3ccccc3)c2COc2ccc3ccccc3c2)cc1	x	-2	0	x	x	x
CC(NO)C(C)(C)NO (stereo not drawn)	0	3	38	30	-7	58*
CCOC1=C2[C@H](c3ccc(C)cc3)N(S(=O)(=O)c3ccc(C)cc3)C[C@H]2n2c(=O)n(-c3ccccc3)c(=O)n2C1	x	41*	-3	x	x	x
CCCCn1c(=O)[nH]c(=O)c2c1nc(Cn1ncc(Cl)c(Cl)c1=O)n2CCC	4	20*	24	29	-4	33
Cc1ccc(C(=O)N/C(=C\c2ccc(-c3ccc(Br)cc3)o2)C(=O)NCCCN(C)C)cc1	6	-4	12	18	-1	70*
S=C1NCCc2ccccc2C1c1ccccc1 (stereo not drawn)	-2	-3	12	19	-5	31
N#C/C(=C\c1ccc(-c2cccc([N+](=O)[O-])c2)o1)C(=O)N1CCOCC1	-1	1	-9	-7	-2	7
O=[N+]([O-])c1cc(Cc2ccccc2)cc(C=Nc2ccc(N3CCOCC3)cc2)c1O	21	0	43*	x	x	55*
NS(=O)(=O)c1ccc(N=Nc2c(-c3ccccc3)[nH]n(-c3nc(-c4ccccc4)cs3)c2=O)cc1	14	8	44*	32	-2	49
N=c1n(Cc2ccc(Cl)cc2)c2ccccc2n1CC(O)COc1ccccc1 (stereo not drawn)	2	-3	-21	-6	15*	-3
COc1ccccc1NC(=O)C[n+]1ccccc1C	0	0	-2	-5	0	5
CCC1C(=O)NCCN1C(=O)c1ccc(OC)c(OC2CCN(C(C)=O)CC2)c1 (stereo not drawn)	-1	0	-1	2	-2	16
COc1cccc(/C=N/Nc2nc(Nc3ccccc3)nc(-n3nc(C)cc3C)n2)c1O	7	6	57*	18	-9	67*
NS(=O)(=O)c1ccc(NC(=O)CCC(=O)c2cccs2)cc1	-1	0	-7	4	-2	6
CS(=O)(=O)Nc1ccccc1-c1ccc2nccn2c1	x	0	-8	x	x	x
O=C1ON=C(c2ccccc2)/C1=C/c1ccc(O)cc1	-1	-1	46*	8	-2	39
NC(=O)c1ccsc1NC(=O)COC(=O)/C=C/c1ccc([N+](=O)[O-])cc1	0	0	-22	-40	-5	-2
Cc1c(NS(=O)(=O)c2cccs2)cccc1-c1nc2cccnc2s1	0	0	-4	-5	-1	1
CCc1nnc(NS(=O)(=O)c2ccc(NC(=O)c3ccc(C#N)cc3)cc2)s1	2	0	-2	13	-1	3
Cc1ccc(NC(=O)NNC(=O)CN2C(=O)COc3ccccc32)cc1	0	1	-10	10	0	7
COc1cc(/C=C/c2ccc3cccc(O)c3n2)ccc1O	1	0	43*	15	-1	67*
COc1cccc(-c2cnc(C(O)c3ccc(-c4ccccc4)cc3)[nH]2)c1 (stereo not drawn)	x	2	5	x	x	x
Cc1cc2c(C)nc(N/N=C/c3ccc([N+](=O)[O-])cc3)nc2o1	-1	0	4	x	x	108*
CCc1ccc(CN(C)C(=O)C2CCC(=O)N(CC3CCCCC3)C2)cc1 (stereo not drawn)	-1	0	6	8	2	22
C=C(C)CNC(=S)N/N=C/c1c(F)cccc1F	-1	2	-1	7	-3	-3
